In ChEMBL document CHEMBL2346559, “Optimization of benzoxazole-based inhibitors of Cryptosporidium parvum inosine 5'-monophosphate dehydrogenase” (J Med Chem, 2013):

Columns and labels:
[1] = biological target: T1, Inosine-5'-monophosphate dehydrogenase (Cryptosporidium parvum, UniProt Q8T6T2); test: Inhibition of Cryptosporidium parvum N-terminal His6-tagged IMPDH-mediated NADH production expressed in Escherichia coli BL21(DE3) preincubated for 5 mins prior to substrate addition by fluorescence assay in presence of BSA
T1 sequence (Q8T6T2 whole entry): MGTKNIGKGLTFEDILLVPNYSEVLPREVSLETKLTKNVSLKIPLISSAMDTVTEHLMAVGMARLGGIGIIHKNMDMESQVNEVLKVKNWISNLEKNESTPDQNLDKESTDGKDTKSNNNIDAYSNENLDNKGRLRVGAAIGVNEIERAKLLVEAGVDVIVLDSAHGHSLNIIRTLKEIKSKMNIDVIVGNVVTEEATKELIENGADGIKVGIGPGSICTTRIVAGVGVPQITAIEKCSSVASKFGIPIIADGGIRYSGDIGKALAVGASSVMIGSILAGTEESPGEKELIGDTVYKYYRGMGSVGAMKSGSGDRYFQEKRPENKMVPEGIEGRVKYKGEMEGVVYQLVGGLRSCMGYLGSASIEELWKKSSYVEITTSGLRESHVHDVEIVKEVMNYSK
Outline: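 Same CpIMPDH fluorescence assay (10 nM enzyme, 300 μM NAD, 150 μM IMP, pH 8.0 Tris buffer, 25 °C, 5 min inhibitor preincubation), run with 0.05% fatty-acid-free BSA added to gauge nonspecific protein binding. Quadruplicate points; IC50 averaged over three determinations.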

[2] = biological target: T2, Inosine-5'-monophosphate dehydrogenase (Cryptosporidium parvum) (UniProt Q8T6T2)
T2 sequence (whole entry): T1 sequence (Q8T6T2 whole entry)

[3] = biological target: T2, Inosine-5'-monophosphate dehydrogenase (Cryptosporidium parvum); remark: listed apart in the source
[4] = biological target: T1, Inosine-5'-monophosphate dehydrogenase; test: Inhibition of Cryptosporidium parvum N-terminal His6-tagged IMPDH-mediated NADH production expressed in Escherichia coli BL21(DE3) preincubated for 5 mins prior to substrate addition by fluorescence assay
[5] = biological target: Inosine-5'-monophosphate dehydrogenase 2 (Homo sapiens, UniProt P12268); test: Inhibition of human IMPDH2
Toxoplasma gondii = test: Antiparasitic activity against transgenic Toxoplasma gondii expressing Cryptosporidium parvum IMPDH; type: functional, organism-based
Outline: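 Engineered T. gondii strain that depends on CpIMPDH for guanine nucleotide synthesis, run alongside the wild-type RH strain, whose native eukaryotic IMPDH also gauges host-cell cytotoxicity. Antiparasitic EC50 is the average of three independent determinations unless otherwise stated, with some values from two determinations.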

Liver [6] = test: Half life in mouse liver microsomes by LC/MS/MS analysis in presence of NADPH; type: ADME, Microsome
Outline: (§1)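 Incubation with mouse liver microsomes at 37 °C, with and without NADPH. Percent of compound remaining measured at several time points; half-life from a fit to first-order decay.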

Liver [7] = test: Half life in mouse liver microsomes by LC/MS/MS analysis; type: ADME, Microsome; outline: as §1

Compound | IC50 [1] | Kis [2] | Kis [3] | IC50 [4] | IC50 [5] | EC50 (Toxoplasma gondii) | t1/2 (Liver [6]) | t1/2 (Liver [7])
C[C@H](Oc1cccc2ccccc12)C(=O)Nc1ccc2oc(-c3cncs3)nc2c1 | 4 nM | 0.9 nM | 1.6 nM | 2.7 nM | > 5000 nM | 300 nM |  | 
C[C@@H](C(=O)Nc1ccc2oc(-c3ccncc3)nc2c1)c1ccccc1 | 28 nM | 40 nM | 100 nM | 22.3 nM | > 5000 nM | 400 nM | 0.717 h | 2.17 h
CC(Oc1ccc(Cl)cc1Cl)C(=O)Nc1ccc2oc(-c3ccncc3)nc2c1 (stereo not given) | 120 nM | 33 nM | 58 nM | 44 nM | > 5000 nM | 650 nM |  | 
